Source: article PMC4076036 (Journal of Natural Products, 2014)

Columns and labels:
melan-a melanocytes [1] = assay: Confocal immunofluorescence microscopy of tyrosinase localization; type: cell-based, mouse
melan-a tyrosinase = biological target: T1, melan-a tyrosinase (Mus musculus, UniProt P11344); type: biochemical; settings: for type of tyrosinase inhibition: Lineweaver–Burk plot, L-DOPA
T1 sequence (P11344 19-533): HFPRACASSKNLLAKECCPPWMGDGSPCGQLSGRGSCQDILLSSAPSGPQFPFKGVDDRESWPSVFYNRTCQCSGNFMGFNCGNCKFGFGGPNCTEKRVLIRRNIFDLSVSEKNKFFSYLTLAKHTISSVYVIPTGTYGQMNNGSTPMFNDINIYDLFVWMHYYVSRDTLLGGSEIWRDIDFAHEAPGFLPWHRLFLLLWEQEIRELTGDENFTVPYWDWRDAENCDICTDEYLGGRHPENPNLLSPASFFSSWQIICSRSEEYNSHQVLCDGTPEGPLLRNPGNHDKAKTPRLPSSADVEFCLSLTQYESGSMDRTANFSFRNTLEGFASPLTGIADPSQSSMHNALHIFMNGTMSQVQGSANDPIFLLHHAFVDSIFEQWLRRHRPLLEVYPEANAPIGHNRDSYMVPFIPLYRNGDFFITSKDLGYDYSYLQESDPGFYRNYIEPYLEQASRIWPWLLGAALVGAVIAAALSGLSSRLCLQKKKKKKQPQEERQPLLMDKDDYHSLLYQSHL

tyrosinase [2] = biological target: T2, tyrosinase (Mus musculus, UniProt P11344); assay: Tyrosinase activity in treated melan-a cells; type: cell-based; settings: 60 μM, 3 days, 20 nM TPA; TPA alone 100%
T2 sequence (P11344 19-533): T1 sequence (P11344 19-533)

melan-a melanocytes [3] = assay: Sulforhodamine B cytotoxicity assay; type: cell-based, mouse; settings: 3 days, with or without forskolin
Method in brief: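 Melan-a cells in RPMI-1640 with 5% FBS and antibiotics were seeded at 20 000 cells/0.1 mL/well. They were exposed to the test compound for 72 h in medium with 20 nM TPA, 1 μM forskolin, or vehicle alone. Viability was read by the sulforhodamine B colorimetric assay. Values are mean ± SD of triplicate experiments.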

MITF, tyrosinase, TRP-1 = type: cell-based, mouse; settings: 1 day, forskolin-supplemented medium
Method in brief: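 Melan-a cells were co-treated with 1 μM forskolin, with or without the test compound, for 1 day. Proteins were extracted in PhosphoSafe buffer, run on 10% SDS-PAGE, semidry-transferred to PVDF and blocked in 3% BSA. Blots were probed for tyrosinase, TRP-1, TRP-2, MITF and β-actin, then HRP secondary antibodies (1 h, room temperature). Detection was by ECL, with stripping before reprobing.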

tyrosinase/TRP-1 complex = assay: Co-immunoprecipitation with antibody against TRP-1; type: cell-based, mouse; settings: 3 days, forskolin-supplemented medium
tyrosinase [4] = assay: Glycosylation analysis of tyrosinase; type: cell-based, mouse; settings: forskolin-supplemented medium, Endo H digestion

Structure (SMILES) | colocalization of tyrosinase and Lamp-1 (melan-a melanocytes [1]; 15 μM, 4 days) | Vmax (melan-a tyrosinase) | type of tyrosinase inhibition (melan-a tyrosinase) | colocalization of calnexin and tyrosinase (melan-a melanocytes [1]; 85 μM, 1 day, positive control) | reversibility of binding to tyrosinase (melan-a tyrosinase; tyrosinase mixed with compound 24 h prior to kinetic analysis) | tyrosinase activity (tyrosinase [2]) | cytotoxic effect (melan-a melanocytes [3]) | TRP-1 expression (MITF, tyrosinase, TRP-1) | expression of MITF (MITF, tyrosinase, TRP-1) | expression of tyrosinase (MITF, tyrosinase, TRP-1) | tyrosinase co-immunoprecipitated with TRP-1 (tyrosinase/TRP-1 complex) | tyrosinase localization (calnexin/ER, Lamp-1/lysosome) (melan-a melanocytes [1]; 60 μM, 3 days) | immature Endo H-sensitive form of tyrosinase (tyrosinase [4])
CC(=O)[C@H]1CC[C@H]2[C@@H]3CCC4=CC(=O)CC[C@]4(C)[C@H]3CC[C@]12C [progesterone] | Colocalization of both tyrosinase and Lamp-1 were also observed | – | – | – | – | – | – | – | – | – | – | – | –
Oc1ccc(/C=C/c2cc(O)cc(O)c2)cc1 [resveratrol, reference compound] | – | 2.5 × 10^–4 ΔA490/s | noncompetitive | clearly colocalize to the ER | – | – | – | – | – | – | – | – | –
OC[C@H]1O[C@@H](Oc2c(O)cc(O)cc2/C=C/c2ccc(O)cc2)[C@H](O)[C@@H](O)[C@@H]1O [Compound 1, 2,3,5,4′-Tetrahydroxystilbene-2-O-β-D-glucopyranoside] | – | – | noncompetitive | – | likely reversible | 65% | did not exert any cytotoxic effect | not prominent | suppressed | suppressed | reduction of immunoprecipitated tyrosinase | no aberrant tyrosinase is trapped in the ER and lysosome | No immature Endo H-sensitive form of tyrosinase was present
